Active and inactive are the calls of the source. No cut-off for these calls is given here.
Experiments:
HCT-116 [1] = experiment: Induction of apoptosis in human HCT116 cells assessed as late apoptotic cells at 3 uM after 12 hrs by annexin V-FITC/propidium iodide staining-based flow cytometric method (reference value: 0.34 to 0.81%); type: functional
[2] = Cytotoxicity against human RC0.1 cells assessed as growth inhibition after 72 hrs by MTT assay; type: functional
[3] = biological target: T1, Topoisomerase I (Bos taurus) (UniProt Q2HPH0); experiment: Inhibition of calf thymus TOP1-mediated relaxation of supercoiled pBR322 DNA after 30 mins by agarose gel electrophoresis
T1 sequence (whole entry): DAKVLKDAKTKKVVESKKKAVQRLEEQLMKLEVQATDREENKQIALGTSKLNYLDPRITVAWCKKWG
Summary of the method: (§1)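 0.5 µg supercoiled pBR322 in buffer (10 mM Tris-HCl pH 7.5, 50 mM KCl, 5 mM MgCl2, BSA, DTT) with 1 unit calf thymus TOP1, with or without compound (0.2-125 µM), 30 min at 37 C. Run on 0.8% agarose/TBE at 4.6 V/cm for 1.5 h, gel red stained. Activity graded in bands (e.g. +++ 81-120%). At least two independent repeats.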

HCT-116 [4] = experiment: Induction of apoptosis in human HCT116 cells assessed as viable cells at 1 uM after 12 hrs by annexin V-FITC/propidium iodide staining-based flow cytometric method (reference value: 97.60 to 98.95%); type: functional; settings: HCT-116, 12 h, read-out: Activity
NCI/ADR-RES = experiment: Cytotoxicity against human MCF7/ADR cells assessed as growth inhibition after 72 hrs by MTT assay; type: functional
Summary of the method: (§2)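 MTT growth assay in drug-resistant sublines and parental lines. HCT116-siTop1 was made by transfecting HCT116 with shRNA vectors expressing TOP1 siRNA. MCF-7, HepG2 and their ADR-resistant lines were gifts. Five-dose DMSO-predissolved compounds for 72 h at 37 C, then MTT 4 h, DMSO solubilization, OD 570 nm. GI50 by nonlinear regression. At least three repeats.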

HCT-116 [5] = experiment: Induction of apoptosis in human HCT116 cells assessed as late apoptotic cells at 1 uM after 12 hrs by annexin V-FITC/propidium iodide staining-based flow cytometric method (reference value: 0.34 to 0.81%); type: functional
DU-145 = experiment: Cytotoxicity against human DU145 cells assessed as growth inhibition after 72 hrs by MTT assay; type: functional; settings: DU-145, 72 h
Summary of the method: (§3)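 Five-dose MTT growth assay, compounds predissolved in DMSO, 72 h exposure at 37 C. Cells kept in RPMI-1640 or DMEM, 37 C, 5% CO2, passage 3-6. MTT (1 mg/mL in PBS) added for 4 h, formazan dissolved in DMSO, OD 570 nm. GI50 (50% growth inhibition) by nonlinear regression. Means ± SD, at least three repeats.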

HCT-116 [6] = experiment: Induction of apoptosis in human HCT116 cells assessed as early apoptotic cells at 3 uM after 12 hrs by annexin V-FITC/propidium iodide staining-based flow cytometric method (reference value: 0.47 to 1.19%); type: functional
HCT-116 [7] = experiment: Cytotoxicity against human HCT116 cells expressing TOP1 siRNA assessed as growth inhibition after 72 hrs by MTT assay; type: functional; settings: HCT-116, 72 h; summary of the method: as §2
[8] = Resistance ratio of GI50 for human HepG2/ADR cells to GI50 for human HepG2 cells; type: functional
Summary of the method: (§4)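 Resistance ratio: the GI50 in the resistant or TOP1-knockdown subline divided by the GI50 in the matching parental line.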

[9] = Resistance ratio of GI50 for human RC0.1 cells to GI50 for human DU145 cells; type: functional
HCT-116 [10] = experiment: Induction of apoptosis in human HCT116 cells assessed as late apoptotic cells at 9 uM after 12 hrs by annexin V-FITC/propidium iodide staining-based flow cytometric method (reference value: 0.34 to 0.81%); type: functional
MCF7 = experiment: Cytotoxicity against human MCF7 cells assessed as growth inhibition after 72 hrs by MTT assay; type: functional; settings: MCF7, 72 h; summary of the method: as §2
HCT-116 [11] = experiment: Cytotoxicity against human HCT116 cells assessed as growth inhibition after 72 hrs by MTT assay; type: functional; settings: HCT-116, 72 h; summary of the method: as §3
DNA [12] = experiment: Induction of unwinding effect of Escherichia coli supercoiled pBR322 DNA at 1 to 9 uM preincubated with DNA for 10 mins followed by excess calf thymus TOP1 addition and measured after 30 mins by agarose gel electrophoresis; type: nucleic-acid assay
Summary of the method: (§5)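 Compound (1, 3, 9 µM) preincubated with pBR322 DNA, supercoiled or relaxed, at room temperature for 10 min. Excess TOP1 then added and incubated 30 min at 37 C. Stopped with SDS/proteinase K. Ethidium bromide (0.3-1.2 mg/L) as positive control. Run on 0.8% agarose in TBE at 4.6 V/cm for 1.5 h, stained with gel red, UV visualized.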

A549 = experiment: Cytotoxicity against human A549 cells assessed as growth inhibition after 72 hrs by MTT assay; type: functional; settings: A549, 72 h; summary of the method: as §3
[13] = biological target: T1, Topoisomerase I (Bos taurus); experiment: Inhibition of calf thymus TOP1-mediated relaxation of supercoiled pBR322 DNA at 125 uM after 30 mins by agarose gel electrophoresis relative to control; summary of the method: as §1
HCT-116 [14] = experiment: Induction of apoptosis in human HCT116 cells after 12 hrs by annexin V-FITC/propidium iodide staining-based flow cytometric method; type: functional, cell-based
[15] = Resistance ratio of GI50 for human HCT116 cells expressing TOP1 siRNA to GI50 for human HCT116 cells; type: functional; summary of the method: as §4
CCRF-CEM = experiment: Cytotoxicity against human CCRF-CEM cells assessed as growth inhibition after 72 hrs by MTT assay; type: functional; summary of the method: as §3
HCT-116 [16] = experiment: Induction of apoptosis in human HCT116 cells assessed as early apoptotic cells at 1 uM after 12 hrs by annexin V-FITC/propidium iodide staining-based flow cytometric method (reference value: 0.47 to 1.19%); type: functional
DNA [17] = experiment: Induction of unwinding effect of Escherichia coli relaxed pBR322 DNA at 1 to 9 uM preincubated with DNA for 10 mins followed by excess calf thymus TOP1 addition and measured after 30 mins by agarose gel electrophoresis; type: nucleic-acid assay; summary of the method: as §5
HCT-116 [18] = experiment: Induction of apoptosis in human HCT116 cells assessed as viable cells at 3 uM after 12 hrs by annexin V-FITC/propidium iodide staining-based flow cytometric method (reference value: 97.60 to 98.95%); type: functional; settings: HCT-116, 12 h, read-out: Activity
[19] = biological target: T1, Topoisomerase I (Bos taurus); experiment: Inhibition of calf thymus TOP1-mediated relaxation of supercoiled pBR322 DNA at 25 uM after 30 mins by agarose gel electrophoresis relative to camptothecin; summary of the method: as §1
[20] = Cytotoxicity against human HepG2/ADR cells assessed as growth inhibition after 72 hrs by MTT assay; type: functional; settings: HepG2, 72 h; summary of the method: as §2
HCT-116 [21] = experiment: Induction of apoptosis in human HCT116 cells assessed as viable cells at 9 uM after 12 hrs by annexin V-FITC/propidium iodide staining-based flow cytometric method (reference value: 97.60 to 98.95%); type: functional; settings: HCT-116, 12 h, read-out: Activity
HepG2 = experiment: Cytotoxicity against human HepG2 cells assessed as growth inhibition after 72 hrs by MTT assay; type: functional; settings: HepG2, 72 h; summary of the method: as §2
[22] = Resistance ratio of GI50 for human MCF7/ADR cells to GI50 for human MCF7 cells; type: functional; summary of the method: as §4
Huh-7 = experiment: Cytotoxicity against human HuH7 cells assessed as growth inhibition after 72 hrs by MTT assay; type: functional; settings: Huh-7, 72 h; summary of the method: as §3
HCT-116 [23] = experiment: Induction of apoptosis in human HCT116 cells assessed as early apoptotic cells at 9 uM after 12 hrs by annexin V-FITC/propidium iodide staining-based flow cytometric method (reference value: 0.47 to 1.19%); type: functional
DNA [24] = experiment: Induction of unwinding effect of Escherichia coli supercoiled pBR322 DNA at 0.3 to 1.2 mg/L preincubated with DNA for 10 mins followed by excess calf thymus TOP1 addition and measured after 30 mins by agarose gel electrophoresis; type: nucleic-acid assay
Summary of the method: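 Supercoiled or relaxed pBR322 DNA was preincubated with ethidium bromide (0.3, 0.6, 1.2 mg/L, positive control) for 10 min at room temperature. Excess TOP1 was then added for 30 min at 37 °C. The reaction was stopped with SDS/proteinase K, run on 0.8% agarose in TBE at 4.6 V/cm for 1.5 h, then gel-red stained and UV imaged.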

[25] = biological target: T1, Topoisomerase I (Bos taurus); settings: 0.2 to 1 uM

Which Activity (HCT-116 [1]) does the source give for `O=C1c2cccnc2C(=O)c2c1c(C(=O)OCCN1CCCC1)c1c(F)cccn21` here?
Its Activity is 8.5%.

And the GI50 [2]?
Its GI50 is 2940 nM.

And the inhibition [3]?
The inhibition was “Dose-dependent effect”.

What about the viability at 1 µM (HCT-116 [4]) of the same molecule?
Its viability at 1 µM is 97.7%.

What about the GI50 (NCI/ADR-RES) of the same molecule?
The GI50 was 97 nM.

And the Activity (HCT-116 [5])?
The Activity was 1.17%.

And the GI50 (DU-145)?
The GI50 was 82 nM.

What about the Activity (HCT-116 [6]) of the same molecule?
Its Activity is 1.69%.

And the GI50 (HCT-116 [7])?
Its GI50 is 150 nM.

And the RatioGI50 [8]?
The RatioGI50 was 7.5.

What about the RatioGI50 [9] of the same molecule?
Its RatioGI50 is 36.8.

And the Activity (HCT-116 [10])?
Its Activity is 32.1%.

What about the GI50 (MCF7) of the same molecule?
Its GI50 is 89 nM.

And the GI50 (HCT-116 [11])?
The GI50 was 23 nM.

What about the Activity (DNA [12]) of the same molecule?
Its Activity is “inactive”.

And the GI50 (A549)?
Its GI50 is 60 nM.

What about the inhibition [13] of the same molecule?
Its inhibition is 100%.

What about the Activity (HCT-116 [14]) of the same molecule?
The Activity was “Dose-dependent effect”.

And the RatioGI50 [15]?
The RatioGI50 was 6.5.

And the GI50 (CCRF-CEM)?
The GI50 was 790 nM.

What about the Activity (HCT-116 [16]) of the same molecule?
The Activity was 0.79%.

What about the Activity (DNA [17]) of the same molecule?
Its Activity is “inactive”.

And the viability at 3 µM (HCT-116 [18])?
The viability at 3 µM was 86%.

What about the inhibition [19] of the same molecule?
The inhibition was over 121%.

And the GI50 [20]?
The GI50 was 380 nM.

And the viability at 9 µM (HCT-116 [21])?
The viability at 9 µM was 51.3%.

And the GI50 (HepG2)?
Its GI50 is 51 nM.

What about the RatioGI50 [22] of the same molecule?
Its RatioGI50 is 1.1.

What about the GI50 (Huh-7) of the same molecule?
The GI50 was 120 nM.

And the Activity (HCT-116 [23])?
The Activity was 10.17%.

Which Activity (DNA [24]) does the source give for `CC[n+]1c(-c2ccccc2)c2cc(N)ccc2c2ccc(N)cc21` here?
Its Activity is “Active”.

For `CC[C@@]1(O)C(=O)OCc2c1cc1n(c2=O)Cc2cc3ccccc3nc2-1` [CAMPTOTHECIN], which GI50 [2] is on record?
Its GI50 is 7530 nM.

And the inhibition [25]?
The inhibition was “Active”.

And the GI50 (DU-145)?
The GI50 was 19 nM.

What about the GI50 (A549) of the same molecule?
Its GI50 is 3 nM.

And the inhibition [13]?
The inhibition was 58%.

What about the GI50 (CCRF-CEM) of the same molecule?
The GI50 was 2 nM.

And the GI50 (Huh-7)?
Its GI50 is 6 nM.

Reference: ChEMBL document CHEMBL4152240, “Synthesis, cytotoxicity and structure-activity relationship of indolizinoquinolinedione derivatives as DNA topoisomerase IB catalytic inhibitors” (2018)
